Rows were chosen to be rich in hits. Some 2.1% of all compounds tested hit in one or more screens of this group.
miR-122 sensor – inhibitors of miR-122 in Huh7 cells; Huh7 miR-122 Renilla luciferase sensor, 48 h; neutral wells = 0, positive control = 100; AID 602342; 0.3% of 340,000 active; activation (reporter increase), % at 12.5 µM;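 active = mean replicate activation score at least 90 and every replicate individually at or above 90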;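 also: higher luciferase means less miR-122 activity so hits act as miR-122 inhibitors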
SR-BI DiI inh – mouse SR-BI HDL lipid transfer inhibition | ldlA[mSR-BI] CHO cells, DiI-HDL uptake fluorescence, 3 h | inhibition, % at 12.5 µM | 0.96% of 320,000 active;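 active = mean replicate inhibition of at least 70% and a set share of replicates each scoring 70 or more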;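 also: 0% = median of neutral control wells and 100% = median of positive control wells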
Target sequence (Q61009 whole entry, looked up): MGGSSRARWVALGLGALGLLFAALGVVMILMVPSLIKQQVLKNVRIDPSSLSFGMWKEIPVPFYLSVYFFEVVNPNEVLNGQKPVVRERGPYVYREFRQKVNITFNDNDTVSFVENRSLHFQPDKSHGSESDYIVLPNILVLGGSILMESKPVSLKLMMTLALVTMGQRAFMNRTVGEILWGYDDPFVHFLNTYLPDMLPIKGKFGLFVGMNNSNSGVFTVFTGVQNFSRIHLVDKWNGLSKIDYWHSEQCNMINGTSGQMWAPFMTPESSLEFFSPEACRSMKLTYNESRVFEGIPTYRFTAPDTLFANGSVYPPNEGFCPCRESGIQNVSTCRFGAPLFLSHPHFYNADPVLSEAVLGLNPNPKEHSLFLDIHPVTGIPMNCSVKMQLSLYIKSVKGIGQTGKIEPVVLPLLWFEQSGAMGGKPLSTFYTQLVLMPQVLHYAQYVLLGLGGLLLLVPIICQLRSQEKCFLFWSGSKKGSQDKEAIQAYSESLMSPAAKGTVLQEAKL
CAL PDZ FP-1 – inhibitors of human CAL PDZ peptide binding; Q9HD26; inhibition, % at 24.9 µM; purified CAL PDZ, TMR-peptide fluorescence polarization, 1 h; 0.92% of 300,000 active; AID 602252;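 active = mean inhibition of at least 30% with at least half of replicates also reaching 30%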;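 also: 0% = DMSO neutral control and 100% = excess unlabeled competitor peptide PRC23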
SR-BI DiI-HDL act – enhances SR-BI lipid uptake from DiI-HDL | 0.096% of 320,000 active | activation, % at 12.5 µM | CHO ldlA[mSR-BI] cells, DiI-HDL uptake fluorescence, 3 h; 100 = double the neutral-control signal;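 active = mean replicate activation of at least 60% and every replicate at or above 60%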;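 also: 0% = median plate neutral-control signal and 100% = twice that signal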
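Material: SR-BI-overexpressing, LDLR-lacking CHO cells | Dosing: Single compound concentration, delivered by pin transfer | Probe or stimulus: Labelled HDL, 10 µg/mL | Signal: Bottom-read cell fluorescence after medium removal, ex 550/em 595 nm | Schedule: 3 h, 37 °C | Evaluation: HDL uptake via cellular fluorescence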
ARNT TACC3 PPI – disrupts binding between human ARNT and TACC3; Q9Y6A5; AlphaScreen His-ARNT PAS-B/GST-TACC3 binding, luminescence; TACC3 fragment carries E629A point mutation; inhibition, % at 9.99 µM; 0.66% of 390,000 active;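 active = mean inhibition of replicates at least 50% and at least half of replicates each reaching 50%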;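 also: 0% = complete ARNT plus TACC3 wells and 100% = ARNT alone without TACC3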
CAL PDZ FP-2 – human CAL PDZ-peptide interaction inhibition | 0.02% of 330,000 active | inhibition, % at 20 µM | purified CAL PDZ, TMR-peptide fluorescence polarization, 1 h | AID 504414 | Q9HD26;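 active = highest replicate inhibition of at least 40%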;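 also: plate controls were DMSO neutral control wells for no effect and unlabeled competitor peptide control wells for full effect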
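System: tagged CAL PDZ domain. Schedule: 1 h room-temperature incubation prior to read. Signal: fluorescence polarization (mP). Measure: percent inhibition from loss of millipolarization.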
Starred values were filed as active, the others as inactive; . = no result shown; [ ] = dose if it differs, or a comment.

SMILES	miR-122 sensor	SR-BI DiI inh	CAL PDZ FP-1	SR-BI DiI-HDL act	ARNT TACC3 PPI	CAL PDZ FP-2
CC1=NOC(=O)/C1=C\c1ccc(-c2ccc(Cl)cc2Cl)o1	5	129*	-5	-129	-6	-2
COc1ccc(S(=O)(=O)Nc2ccc(-c3ccc4nnc(C)n4n3)cc2)c(OC)c1	92*	15	.	-15	3	0
O=[N+]([O-])c1ccccc1C=NNc1ccccc1	.	.	-1	.	14	0
O=C(C[C@H]1CC[C@@H](NC(=O)Nc2ccc(C(F)(F)F)cc2)[C@@H](CO)O1)NCCN1CCCC1	5[16.7 µM]	.	.	.	0	.
CCc1ccc(S(=O)(=O)/N=C2\C=C(Nc3ccc(O)cc3)C(=O)c3ccccc32)cc1	-10	63	2	-63	44	2
CN1CCN(c2cc(N3CCN(C(=O)c4ccco4)CC3)c3c4c(onc24)-c2ccccc2C3=O)CC1	-1	28	-14	-28	40	-3
O=C(Nc1ccc2c(c1)N(S(=O)(=O)c1cccs1)CCC2)c1c(F)cccc1Cl	33	41	-8	-41	.	-2
CCOC(=O)C1CCN(c2ccc(-c3cccs3)nn2)CC1	.	9	93*	-9	-28	.
Cc1ccc(C)c(OC(=O)c2cccnc2Cl)c1C	1	-317	-2	317*	-3	-3
O=[N+]([O-])c1ccc(NN=Cc2cccc(O)c2)nc1	.	31	5	-31	.	1
Cc1cc(C)c(C)c(S(=O)(=O)N2CCN(c3ncnc4ccccc34)CC2)c1C	-5	34	-5	-34	-11	-3
N#Cc1ccsc1NC(=O)c1ccc2ncsc2c1	21	.	.	.	.	.
C/C(=N\NC(=O)c1nnn(-c2nonc2N)c1-c1ccccc1)c1ccccc1O	2	86*	-1	-86	3	2
C[C@@H]1CN([C@H](C)CO)C(=O)c2cc(C#CC3CCCC3)cnc2O[C@H]1CN(C)C(=O)Nc1ccccc1	46[16.7 µM]	.	.	.	3	.
COc1ccc(CN(C)C[C@H]2Oc3ccc(NS(=O)(=O)c4c(C)noc4C)cc3C(=O)N([C@H](C)CO)C[C@H]2C)cc1	34[16.7 µM]	.	.	.	-6	.
CC12CC(NC(=O)N1c1cccc(C(=O)Nc3ncn[nH]3)c1)c1ccccc1O2 (stereo not drawn)	-10	-14	1	14	21*	-1
COc1cccc(C2(O)CCN(C(=O)C(C)C)CC2)c1	-7	-24	60*	24	-5	-1
CC(C)c1csc(CN2CCC(N3CCC(C(=O)NCC4CCCO4)CC3)CC2)n1 (stereo not drawn)	-1	-2	39*	2	-3	0
COc1cc(OC)c(OC)cc1/C=N/Nc1nc2ccccc2[nH]1	.	9	-1	-9	20	2
Cc1cccc(NC(=O)CSc2nc3ccccc3c(=O)n2CC2CCCO2)c1 (stereo not drawn)	29	80*	-4	-80	1	-2
COc1ccc(-c2nc(NC(C)=O)sc2-c2ccccc2)cc1	.	68	-1	-68	0	1
COc1ccc(OC)c(S(=O)(=O)Nc2c(C)n(C)n(-c3ccccc3)c2=O)c1	-9	-6	74*	6	-6	17
CS(=O)(=O)Oc1ccc(Br)c2cccnc12	.	-4	74*	4	-15	-1
COc1ccc(-n2nc(C(=O)NCC(=O)Nc3cc(Cl)c(OC)cc3OC)c3ccccc3c2=O)cc1	.	84*	-3	-84	2	-2
CCCNC(=O)C[C@@H]1C[C@H]2c3cc(NC(=O)Nc4ccc(F)cc4)ccc3O[C@H]2[C@H](CO)O1	4[16.7 µM]	.	.	.	-2	.
SMILES	miR-122 sensor	SR-BI DiI inh	CAL PDZ FP-1	SR-BI DiI-HDL act	ARNT TACC3 PPI	CAL PDZ FP-2
CCOC(=O)c1c(C(F)(F)F)cc(-c2ccc(F)cc2)nc1C	.	30	-3	-30	-6	-1
Cc1ccccc1N(C(=O)CCCC(=O)Nc1ccccn1)C(C(=O)NC1CCCC1)c1ccc(O)cc1 (stereo not drawn)	132*	.	-3	.	0	-2
Cc1ccccc1-c1cnc2c(c1)C(=O)N([C@H](C)CO)C[C@@H](C)[C@H](CN(C)Cc1ccccc1F)O2	121*[16.7 µM]	.	.	.	11	.
C[C@H]1CN([C@@H](C)CO)C(=O)c2cc(NC(=O)c3ccncc3)ccc2O[C@@H]1CN(C)Cc1ccc(-c2ccccc2)cc1	0[16.7 µM]	.	.	.	2	.
CCOc1ccc(C(=O)Nc2ccc(N3CCN(C(C)=O)CC3)cc2)cc1[N+](=O)[O-]	.	72*	2	-46	-12	-1
C[C@@H]1CN([C@H](C)CO)C(=O)CCCn2nncc2CO[C@@H]1CN(C)C(=O)Nc1cccc(C(F)(F)F)c1	7[16.7 µM]	.	.	.	6	.
COc1cc(OC)c(OC)cc1/C=N/NC(=O)c1cccc(S(=O)(=O)N2CCOCC2)c1	-4	60	.	-60	3	0
O=C(COc1ccc(Cl)cc1)NCCCn1ccnc1	14	-18	-11	18	47*	1
CCn1ncc(Br)c1C(=O)Nc1cc(C)on1	2	-11	41*	11	-5	-1
COCCN(CCOC)S(=O)(=O)c1ccc(C(=O)Nc2nnc(C)o2)cc1	-3	-31	-5	31	57*	0
CO[C@H](CN(C)C(=O)c1ccccc1F)[C@@H](C)CN([C@H](C)CO)S(=O)(=O)c1ccc(C)cc1	.	.	.	.	-10	.
Cc1cc(/C=C2\NC(=S)N(C)C2=O)ccc1N1CCCC1	-21	48	-3	-48	0	-1
C[C@H](CO)N1C[C@H](C)[C@H](CN(C)S(C)(=O)=O)OCCCC[C@H](C)Oc2ccc(NC(=O)Cc3ccccc3)cc2C1=O	-5[16.7 µM]	.	.	.	1	.
NC(=S)NNc1cc(Cl)cc(Cl)c1	-11	-8	97*	8	8	.
Cc1cc(NC(=O)c2ccc(C#N)cc2)n(-c2ccccn2)n1	.	26	78*	-26	1	0
COc1ccccc1CNC(=O)C[C@H]1C[C@H]2c3cc(NC(=O)Cc4ccncc4)ccc3O[C@H]2[C@H](CO)O1	5[16.7 µM]	.	.	.	3	.
Cc1cc2c3c([nH]c2cc1S(=O)(=O)NCc1ccc(CN2CCCCCC2)o1)CC(C)(C)CC3=O	9	1	46*	-1	3	-2
